IC50 and Activity data for 10 compounds are collected here from ChEMBL document CHEMBL1152213, “Design, synthesis and antiviral efficacy of a series of potent chloropyridyl ester-derived SARS-CoV 3CLpro inhibitors” (Bioorg Med Chem Lett, 2008).

Calls of active or inactive are those of the source. The rule behind the calls is not given here. Where only a bound is given, the exact number is not on record here.

The test system of the first experiment is SARS-CoV. In words: Antiviral activity against SARS-CoV Urbani in african green monkey Vero E6 cells assessed as cell viability after 48 hrs. The class given is functional, organism-based. As to conditions: Severe acute respiratory syndrome-related coronavirus.
Usually IC50 stands for the concentration needed to halve the response being measured. `CC(=O)n1ccc2c(C(=O)Oc3cncc(Cl)c3)cccc21`: the IC50 is 1080 nM. Turning to `Cc1ccc(S(=O)(=O)n2ccc3cc(C(=O)Oc4cncc(Cl)c4)ccc32)cc1`, the IC50 is 370 nM. Regarding `CC(C)(C)OC(=O)N[C@@H]1C(=O)N2[C@@H]1SC(C)(C)[C@@H]2C(=O)Oc1cncc(Cl)c1`, the IC50 is greater than 100000 nM. With `O=C(On1nnc2ccccc21)c1ccc2[nH]ccc2c1`, the IC50 is 200 nM. Turning to `CC(=O)N1Cc2ccccc2C[C@H]1C(=O)Oc1cncc(Cl)c1`, the IC50 is 140 nM.

For the compound `O=C(Oc1cncc(Cl)c1)c1ccc2[nH]ccc2c1`, the half-inhibitory concentration (IC50) was determined as 310 nM. Turning to `O=C(Oc1cncc(Cl)c1)c1cccc2cc[nH]c12`, the IC50 stood at 80 nM. The same measure, in the same setting: to `O=C(Oc1cncc(Cl)c1)c1ccc2c(ccn2S(=O)(=O)c2cccc([N+](=O)[O-])c2)c1` belongs 89 nM. Same read-out and setting: to `CC(=O)n1ccc2cc(C(=O)Oc3cncc(Cl)c3)ccc21` belongs 400 nM. Still for that read-out and setting: with `O=C(Oc1cncc(Cl)c1)c1ccc2cc[nH]c2c1` the figure was 230 nM.

The target of a further experiment is Replicase polyprotein 1a (Severe acute respiratory syndrome-related coronavirus) (UniProt P0C6U8). As to the kind of experiment: Inhibition of SARS 3Clpro measured by rate of reaction.
Conditions: not given
In short, it runs like this:
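Full-length authentic enzyme at 100 nM in 50 mM HEPES pH 7.5 with 1 mM DTT and 0.01 mg/mL BSA. IC50 taken from reaction rates across increasing inhibitor concentrations.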
In the case of `CC(=O)n1ccc2c(C(=O)Oc3cncc(Cl)c3)cccc21`, the result was inactive. In the case of `CC(=O)n1ccc2cc(C(=O)Oc3cncc(Cl)c3)ccc21`, the result was inactive.
